ChEMBL document CHEMBL1221183, “Chemical modulation of receptor signaling inhibits regenerative angiogenesis in adult zebrafish” (Nat Chem Biol, 2006)
One block for each compound: values may come before it. Active and inactive are the calls of the source. The calls are words filed in the database; no cut-off is given here.

Assays:
[1] = biological target: Vascular endothelial growth factor receptor 2 (Danio rerio) (UniProt Q5GIT4); assay: Mild inhibition of VEGFR2-mediated regenerative angiogenesis in adult zebrafish tail fin vessel at 100 to 500 nM after 3 days by microscopy
Procedure, shortened: (§1)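 Adult fins cut at mid-fin level; fish kept in fish water with inhibitor (DMSO stock, final DMSO <0.1%) at 31-33 °C, up to six fish per liter, for 3 dpa. Tg(fli1:EGFP)y1 endothelial signal imaged by fluorescence microscopy, with perfusion shown by intracardiac angiography in the same fish.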

[2] = biological target: Vascular endothelial growth factor receptor 2 (Danio rerio) (UniProt Q5GIT4); assay: Inhibition of VEGFR2-mediated regenerative angiogenesis in adult zebrafish tail fin vessel at 500 to 1000 nM after 3 days by microscopy
[3] = biological target: Vascular endothelial growth factor receptor 2 (Danio rerio) (UniProt Q5GIT4); assay: Inhibition of VEGFR2-mediated regenerative angiogenesis in adult zebrafish tail fin vessel harboring hypomorphic mutation in grlm145 gene assessed as vascularization of newly generated tissues at 100 nM measured on day 3 post treatment by angiography; format: tissue-based; design: scale not given: the % may be the effect or the level left
Procedure, shortened: (§2)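 Fins of wild-type or mutant adults cut at mid-fin level, then kept 3 dpa in fish water or 100 nM PTK787 at 31-33 °C. Perfusion shown by intracardiac injection of fluorescent lectin or 70-kDa dextran (5 mg ml-1 in Danieau's, pH 7.6). Tissue regrowth and vessel regeneration measured for each fish and given as percentage of vascularization; ANOVA with Tukey tests.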

[4] = biological target: Vascular endothelial growth factor receptor 2 (Danio rerio) (UniProt Q5GIT4); assay: Partial inhibition of VEGFR2-mediated regenerative angiogenesis in adult zebrafish tail fin vessel at 100 nM after 3 days by microscopy; procedure, shortened: as §1
[5] = biological target: Vascular endothelial growth factor receptor 2 (Danio rerio) (UniProt Q5GIT4); assay: Complete inhibition of VEGFR2-mediated regenerative angiogenesis in adult zebrafish tail fin vessel at 500 nM after 3 days by microscopy; procedure, shortened: as §1
[6] = biological target: Vascular endothelial growth factor receptor 2 (Danio rerio) (UniProt Q5GIT4); assay: Inhibition of VEGFR2-mediated regenerative angiogenesis in adult zebrafish tail fin distal vessel at 500 nM treated for 3 days post 5 days of amputation period measured on day 5 by angiography
Procedure, shortened: (§3)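 Amputated adult Tg(fli1:EGFP)y1 fins recovered at 31-33 °C in fish water or 500 nM inhibitor (final DMSO <0.1%); in washout runs the drug was removed at 3 dpa. The same fish were imaged over several days.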

[7] = biological target: Vascular endothelial growth factor receptor 2 (Danio rerio) (UniProt Q5GIT4); assay: Inhibition of VEGFR2-mediated regenerative angiogenesis in adult zebrafish tail fin proximal vessel at 500 nM treated for 3 days post 5 days of amputation period measured on day 5 by angiography; procedure, shortened: as §3
[8] = biological target: Vascular endothelial growth factor receptor 2 (Danio rerio) (UniProt Q5GIT4); assay: Inhibition of VEGFR2-mediated regenerative angiogenesis in adult zebrafish tail fin distal vessel at 500 nM treated for 3 days post 5 days of amputation period measured on day 8 by angiography; procedure, shortened: as §3
[9] = biological target: Vascular endothelial growth factor receptor 2 (Danio rerio) (UniProt Q5GIT4); assay: Inhibition of VEGFR2-mediated regenerative angiogenesis in adult zebrafish tail fin proximal vessel at 500 nM treated for 3 days post 5 days of amputation period measured on day 8 by angiography; procedure, shortened: as §3
[10] = biological target: Vascular endothelial growth factor receptor 2 (Danio rerio) (UniProt Q5GIT4); assay: Inhibition of VEGFR2-mediated regenerative angiogenesis in adult zebrafish tail fin assessed as amount of tissue regeneration at 500 nM measured on day 7 post treatment by angiography; format: tissue-based; procedure, shortened: as §3
[11] = biological target: Vascular endothelial growth factor receptor 2 (Danio rerio) (UniProt Q5GIT4); assay: Inhibition of VEGFR2-mediated regenerative angiogenesis in adult zebrafish tail fin assessed as amount of tissue regeneration at 500 nM measured on day 14 post treatment by angiography; format: tissue-based; procedure, shortened: as §3
[12] = biological target: Vascular endothelial growth factor receptor 2 (Danio rerio) (UniProt Q5GIT4); assay: Inhibition of VEGFR2-mediated regenerative angiogenesis in adult zebrafish tail fin at 500 nM treated for 3 days measured after 4 days of drug washout by angiography; procedure, shortened: as §3
[13] = biological target: Vascular endothelial growth factor receptor 2 (Danio rerio) (UniProt Q5GIT4); assay: Inhibition of VEGFR2-mediated regenerative angiogenesis in adult zebrafish tail fin assessed as reduction of plexus formation at 500 nM treated for 3 days measured after 4 days of drug washout by angiography; procedure, shortened: as §3
[14] = biological target: Vascular endothelial growth factor receptor 2 (Danio rerio) (UniProt Q5GIT4); assay: Inhibition of VEGFR2-mediated regenerative angiogenesis in adult zebrafish tail fin assessed as decrease in tissue regeneration at 500 nM after 5 days by angiography; format: tissue-based; procedure, shortened: as §3
[15] = biological target: Vascular endothelial growth factor receptor 2 (Danio rerio) (UniProt Q5GIT4); assay: Effect on VEGFR2-mediated axonal outgrowth in adult zebrafish tail fin at 500 nM after 5 days by zn-12 staining-based immunohistochemistry
Procedure, shortened: (§4)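 Fins fixed overnight at 4 °C in Dent's fixative, dehydrated in a methanol series, re-fixed in 4% paraformaldehyde for 2-24 h, then permeabilized in acetone at -20 °C for 20 min and blocked 1 h at 37 °C. Primary antibody zn-12, zns-5 or B-4 (smooth muscle actin) at 1:50-1:200 overnight at 4 °C; Cy2/Cy3 secondary at 1:200.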

[16] = biological target: Vascular endothelial growth factor receptor 2 (Danio rerio) (UniProt Q5GIT4); assay: Effect on VEGFR2-mediated bone tissue regeneration in adult zebrafish tail fin at 500 nM after 5 days by zns-5 staining-based immunohistochemistry; procedure, shortened: as §4
[17] = biological target: Vascular endothelial growth factor receptor 2 (Danio rerio) (UniProt Q5GIT4); assay: Inhibition of VEGFR2-mediated regenerative angiogenesis in adult zebrafish tail fin assessed disruption of actin filament at 500 nM measured after 1 week or recovery post amputation by immunohistochemistry
[18] = biological target: Vascular endothelial growth factor receptor 2 (Danio rerio) (UniProt Q5GIT4); assay: Inhibition of VEGFR2-mediated regenerative angiogenesis in adult zebrafish tail fin assessed disruption of actin filament at 500 nM after 14 days by immunohistochemistry
[19] = biological target: Vascular endothelial growth factor receptor 2 (Danio rerio) (UniProt Q5GIT4); assay: Inhibition of VEGFR2-mediated regenerative angiogenesis in wild type adult zebrafish tail fin vessel assessed as vascularization of newly generated tissues at 100 nM measured on day 3 post treatment by angiography; format: tissue-based; design: scale not given: the % may be the effect or the level left; procedure, shortened: as §2
[20] = biological target: Vascular endothelial growth factor receptor 2 (Danio rerio) (UniProt Q5GIT4); assay: Inhibition of VEGFR2-mediated regenerative angiogenesis in PLCgamma1y10 gene-deficient adult zebrafish tail fin vessel assessed as vascularization of newly generated tissues at 100 nM measured on day 3 post treatment by angiography; format: tissue-based; design: scale not given: the % may be the effect or the level left; procedure, shortened: as §2
[21] = biological target: Vascular endothelial growth factor receptor 2 (Danio rerio) (UniProt Q5GIT4); assay: Inhibition of VEGFR2-mediated regenerative angiogenesis in clom39-positive heterozygous adult zebrafish tail fin vessel assessed as vascularization of newly generated tissues at 100 nM measured on day 3 post treatment by angiography; format: tissue-based; design: scale not given: the % may be the effect or the level left; procedure, shortened: as §2
Danio rerio [22] = species: Danio rerio; assay: Decrease in VEGFR2 gene expression in adult zebrafish tail fin at 500 nM after 3 days by real-time PCR analysis
Danio rerio [23] = species: Danio rerio; assay: Decrease in VEGFR2 gene expression in adult zebrafish tail fin at 500 nM up to 2 days by in-situ hybridization assay
[24] = biological target: Vascular endothelial growth factor receptor 2 (Danio rerio) (UniProt Q5GIT4); assay: Inhibition of VEGFR2-mediated VEGFA mRNA expression in adult zebrafish tail fin at 500 nM after 1.5 days by in-situ hybridization assay
Danio rerio [25] = species: Danio rerio; assay: Decrease in FGFR1 mRNA expression in adult zebrafish tail fin at 500 nM measured on day 2 post treatment by in-situ hybridization assay
[26] = biological target: Vascular endothelial growth factor receptor 2 (Danio rerio) (UniProt Q5GIT4); assay: Inhibition of VEGFR2-mediated shh mRNA expression in adult zebrafish tail fin at 500 nM measured on day 2 post treatment by in-situ hybridization assay
[27] = biological target: Vascular endothelial growth factor receptor 2 (Danio rerio) (UniProt Q5GIT4); assay: Inhibition of VEGFR2-mediated msxb mRNA expression in adult zebrafish tail fin at 500 nM measured on day 2 post treatment by in-situ hybridization assay
Danio rerio [28] = species: Danio rerio; assay: Decrease in VEGFR2 gene expression in adult zebrafish tail fin at 500 nM treated for 3 days measured on day 4 following drug washout by real-time PCR analysis
Danio rerio [29] = species: Danio rerio; assay: Decrease in VEGFR2 gene expression in adult zebrafish tail fin at 500 nM treated for 3 days measured on day 5 following drug washout by real-time PCR analysis
Danio rerio [30] = species: Danio rerio; assay: Effect on ephrinB2a mRNA expression in adult zebrafish tail fin at 500 nM treated for 3 days measured on day 5 following drug washout by real-time PCR analysis
Danio rerio [31] = species: Danio rerio; assay: Effect on semaphorin3aa mRNA expression in adult zebrafish tail fin at 500 nM treated for 3 days measured on day 5 following drug washout by real-time PCR analysis
[32] = biological target: Vascular endothelial growth factor receptor 2 (Danio rerio) (UniProt Q5GIT4); assay: Effect on VEGFR2-mediated VEGFA mRNA expression in adult zebrafish tail fin at 500 nM treated for 3 days measured on day 5 following drug washout by real-time PCR analysis
[33] = biological target: Vascular endothelial growth factor receptor 2 (Danio rerio) (UniProt Q5GIT4); assay: Inhibition of VEGFR2-mediated regenerative angiogenesis in adult zebrafish tail fin vessel at 100 to 500 nM after 3 days by microscopy; procedure, shortened: as §1
[34] = biological target: Vascular endothelial growth factor receptor 2 (Danio rerio) (UniProt Q5GIT4); assay: Inhibition of VEGFR2-mediated regenerative angiogenesis in adult zebrafish tail fin vessel at 500 to 1000 nM after 3 days by microscopy; format: tissue-based

Sequence of Vascular endothelial growth factor receptor 2 (Danio rerio) (Q5GIT4 whole entry, the tested form may be a part): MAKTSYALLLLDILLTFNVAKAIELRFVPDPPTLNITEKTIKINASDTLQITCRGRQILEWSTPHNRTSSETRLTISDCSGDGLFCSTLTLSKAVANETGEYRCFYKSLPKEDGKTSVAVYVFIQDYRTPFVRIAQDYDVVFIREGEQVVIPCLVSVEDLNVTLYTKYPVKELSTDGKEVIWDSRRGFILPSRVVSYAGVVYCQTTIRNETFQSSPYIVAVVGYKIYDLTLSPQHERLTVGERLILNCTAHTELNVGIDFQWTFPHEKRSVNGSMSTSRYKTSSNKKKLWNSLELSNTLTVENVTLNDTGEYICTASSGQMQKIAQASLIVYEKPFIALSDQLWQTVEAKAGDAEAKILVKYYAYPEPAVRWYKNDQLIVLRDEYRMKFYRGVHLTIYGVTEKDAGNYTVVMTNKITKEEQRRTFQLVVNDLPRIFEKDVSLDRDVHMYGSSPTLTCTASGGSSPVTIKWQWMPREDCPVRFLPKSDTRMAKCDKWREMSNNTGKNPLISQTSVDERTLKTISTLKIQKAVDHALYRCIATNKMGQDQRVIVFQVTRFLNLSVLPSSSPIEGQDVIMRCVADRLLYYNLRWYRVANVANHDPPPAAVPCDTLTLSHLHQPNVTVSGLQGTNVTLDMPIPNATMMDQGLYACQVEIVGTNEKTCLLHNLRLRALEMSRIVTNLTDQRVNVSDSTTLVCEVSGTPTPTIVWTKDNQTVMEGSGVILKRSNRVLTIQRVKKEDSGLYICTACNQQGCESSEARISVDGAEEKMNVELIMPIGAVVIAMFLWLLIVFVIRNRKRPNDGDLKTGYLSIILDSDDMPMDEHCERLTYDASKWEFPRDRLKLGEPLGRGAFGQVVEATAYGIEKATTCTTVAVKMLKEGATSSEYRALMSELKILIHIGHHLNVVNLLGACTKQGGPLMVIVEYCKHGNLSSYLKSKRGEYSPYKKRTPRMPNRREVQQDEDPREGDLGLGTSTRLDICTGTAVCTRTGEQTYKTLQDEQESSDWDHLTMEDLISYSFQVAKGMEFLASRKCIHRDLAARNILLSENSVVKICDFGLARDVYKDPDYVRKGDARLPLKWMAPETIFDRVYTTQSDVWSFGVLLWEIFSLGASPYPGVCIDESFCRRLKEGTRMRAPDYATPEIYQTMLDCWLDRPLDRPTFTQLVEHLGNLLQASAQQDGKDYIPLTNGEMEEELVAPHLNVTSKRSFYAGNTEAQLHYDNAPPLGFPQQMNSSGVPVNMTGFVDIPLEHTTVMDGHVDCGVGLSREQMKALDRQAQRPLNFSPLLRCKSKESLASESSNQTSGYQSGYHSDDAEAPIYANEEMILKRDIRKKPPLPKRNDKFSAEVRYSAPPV

inhibition [1]: Active | inhibition [2]: Active
SMILES: CCN(CC)CCNC(=O)c1c(C)[nH]c(/C=C2\C(=O)Nc3ccc(Cl)cc32)c1C

Activity [3]: 30% | inhibition [4]: Active | inhibition [5]: Active | inhibition [6]: Active | inhibition [7]: inactive | inhibition [8]: Active | inhibition [9]: inactive | regenerated tissue length [10]: 800 µm | regenerated tissue length [11]: 800 µm | inhibition [12]: inactive | inhibition [13]: Active | inhibition [14]: Active | Activity [15]: inactive | Activity [16]: inactive | inhibition [17]: Active | inhibition [18]: inactive | Activity [19]: 50% | Activity [20]: 30% | Activity [21]: 50% | inhibition [24]: inactive | inhibition [2]: Active | inhibition [26]: inactive | inhibition [27]: inactive | Activity [32]: inactive
SMILES: Clc1ccc(Nc2nnc(Cc3ccncc3)c3ccccc23)cc1
inhibition (Danio rerio [22]): Active | inhibition (Danio rerio [23]): Active | inhibition (Danio rerio [25]): inactive | inhibition (Danio rerio [28]): inactive | inhibition (Danio rerio [29]): inactive | Activity (Danio rerio [30]): inactive | Activity (Danio rerio [31]): inactive

inhibition [33]: Active
SMILES: O=C(Nc1cccc(C(F)(F)F)c1)c1ccccc1NCc1ccncc1

inhibition [34]: inactive
SMILES: Cc1cc(C)c(/C=C2\C(=O)Nc3ccccc32)[nH]1
